The structures appear in SMILES notation.

Data set [1] concerns Mus musculus. Put plainly: fecal levels excreted after administration of 2-phenylthiazolidine (500 mg/kg) to mice measured at 0-30h. It counts as ADME, organism-based. As to conditions: in vivo. In a few lines: (§1)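 Radiolabelled compound ([³⁵S] or [α-¹⁴C]) given intraperitoneally in Miglyol 812 to mice, which were then housed in separate metabolic cages and fed normally. Faeces were collected over 0-30 h, pounded and counted by liquid scintillation. Values are percent of injected dose, given as mean ± standard error. Each line has its own number of experiments.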

The test system of data set [2] is Mus musculus. Put plainly: urine levels excreted after administration of cysteamine (175 mg/kg) to mice measured at 0-24 hr. Particulars: in vivo. The data set is classed as ADME, organism-based. In a few lines: (§2)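 [³⁵S]cysteamine 175 mg/kg given intraperitoneally in Miglyol 812 to mice, which were then housed in separate metabolic cages and fed normally. Urine was sampled at 6, 24 and 30 h and counted by liquid scintillation. Values are percent of injected dose excreted, as mean ± standard error of 4-5 experiments. The Mann-Whitney-Wilcoxon test was used for significance.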

A short description of data set [3]: urine levels excreted after administration of cysteamine (175 mg/kg) to mice measured at 24-30 hr. It counts as ADME, organism-based. Particulars: mouse, read-out: Excretion. In a few lines:
as §2

Data set [4] has as its system Mus musculus. Description: Percent survival at 2 hr time interval between administration (225 mg/kg, ip) and irradiation* in mice. It counts as functional.
The species named for data set [5] is Mus musculus. Put plainly: Lethal dose in mice. It counts as functional.
The subject of data set [6] is Mus musculus. Put plainly: faecal levels excreted after administration of cysteamine (175 mg/kg) to mice measured at 0-30h. The data set is classed as ADME, organism-based. Particulars: in vivo. The gist of the method:
as §1

For data set [7], the system named is Mus musculus. Description: Percent survival at 15 min time interval between administration (225 mg/kg, ip) and irradiation* in mice. The data set is classed as functional.
The test system of data set [8] is Mus musculus. Description: urine levels excreted after administration of cysteamine (175 mg/kg) to mice measured at 0-6 hr. The data set is classed as ADME, organism-based. Particulars: in vivo. In a few lines: as §2
In data set [9] the test system is Mus musculus. Description: Percent survival at 1 hr time interval between administration (225mg/kg, ip) and irradiation* in mice. The data set is classed as functional.
Data set [10] can be described thus: urine levels excreted after administration of benzaldehyde (250 mg/kg) to mice measured at 24-30 hr. The data set is classed as ADME, organism-based. Particulars: mouse, read-out: Excretion. The gist of the method: (§3)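 [α-14C]Benzaldehyde was given at 250 mg/kg intraperitoneally in Miglyol 812. Mice were kept in separate metabolic cages and fed normally. Urine was collected at 6, 24 and 30 h, and feces were pounded. Radioactivity was measured by liquid scintillation counting and expressed as percent of injected dose excreted, given as mean ± standard error of 4 experiments.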

Data set [11] deals with Mus musculus. Put plainly: fecal levels excreted after administration of benzaldehyde (250 mg/kg) to mice measured at 0-30h. It counts as ADME, organism-based. Particulars: in vivo. In a few lines:
as §3

The test system of data set [12] is Mus musculus. Description: urine levels excreted after administration of benzaldehyde (250 mg/kg) to mice measured at 0-6 hr. It counts as ADME, organism-based. Particulars: in vivo. In a few lines: as §3
Data set [13] can be described thus: urine levels excreted after administration of benzaldehyde (250 mg/kg) to mice measured at 0-24 hr. It counts as ADME, organism-based. Particulars: mouse, read-out: Excretion. In a few lines:
as §3

The test system of data set [14] is Mus musculus. Description: Percent survival at 1 hr time interval between administration (500 mg/kg, ip) and irradiation* in mice. The data set is classed as functional.
The subject of data set [15] is Mus musculus. Description: Percent survival at 15 min time interval between administration (500mg/kg, ip) and irradiation* in mice. The data set is classed as functional.
In data set [16] the test system is Mus musculus. Description: Percent survival at 6 hr time interval between administration (500 mg/kg, ip) and irradiation* in mice. The data set is classed as functional.
Data set [17] has as its system Mus musculus. Put plainly: Percent survival at 2 hr time interval between administration (500 mg/kg, ip) and irradiation* in mice. The data set is classed as functional.
The subject of data set [18] is Mus musculus. Put plainly: fecal levels excreted after administration of 2-(3-bromophenyl)thiazolidine(500 mg/kg) to mice measured at 0-30h. The data set is classed as ADME, organism-based. As to conditions: in vivo. The gist of the method:
as §1

Regarding `c1ccc(C2NCC[35S]2)cc1` (stereo in doubt; 1b), in the data set on Mus musculus [1], the Excretion was found to be 0.6%.

The LD50 is the dose at which mortality reaches 50%. Read a low LD50 as a more toxic substance. As to `NCCS` [CYSTEAMINE], the Excretion is 55.7% with Mus musculus [2], 0.92% in the data set on Mus musculus [6] and 42.6% in the data set on Mus musculus [8]. The dose excreted in data set [3] came to 4.1%. Further, the Survival worked out at 45% in the data set on Mus musculus [4], 95% in the data set with Mus musculus [7] and 80% in the data set with Mus musculus [9]. Also, the LD50 in the data set listed under Mus musculus [5] is 450 mg/kg.

For the compound `O=Cc1ccccc1` [BENZALDEHYDE], the dose excreted amounted to 5% in data set [10] and 84.2% in data set [13]. In addition, the figures for the Excretion in the data set with Mus musculus [11] and in the data set on Mus musculus [12] were 0.43% and 52.6%, respectively.

In the case of `c1ccc(C2NCCS2)cc1` (stereo not drawn), the median lethal dose (LD50) in the data set filed under Mus musculus [5] was found to be 1000 mg/kg. Further, the Survival in the data set with Mus musculus [14] was 100%; with Mus musculus [15], 100%; in the data set on Mus musculus [16] it was 85%; in the data set with Mus musculus [17] it was 100%.

For `c1ccc(C2NCC[35S]2)cc1` (stereo in doubt; 1a), the Excretion in the data set with Mus musculus [1] stood at 0.42%.

Turning to `Brc1cccc(C2NCCS2)c1` (stereo not drawn), the Excretion in the data set on Mus musculus [18] was found to be 0.43%. The same compound yielded a median lethal dose (LD50) in the data set listed under Mus musculus [5] of 1000 mg/kg. The Survival in the data set on Mus musculus [14] was 100%; in the data set on Mus musculus [15] it was 20%.

For the origin of these results see ChEMBL document CHEMBL1122288, “Relationship between metabolism and radioprotective activity of 2-phenylthiazolidine and its m-bromo derivative” (J Med Chem, 1983).
